Shown are actives, neighbours in structure and some others; about 1.7% of the full set was active somewhere.
Arr AP2 block = inhibitors of beta-arrestin/AP2 binding, primary screen, biochemical, GPCR trafficking, flow cytometry | beta-arrestin 1 C-terminal peptide binding to AP2 beta2-adaptin appendage (human) | inhibition, % at 10 µM | hit rate 0.31% among 340,000 | FITC-arrestin peptide / GST-AP2 beads; AP2 beta2 appendage carries R879A mutation;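 active means inhibition above a set limit, near 3 SD of compounds lacking own fluorescence, cut at about 54% in these data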
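System: GST-tagged AP2 beta2-adaptin appendage (R879A) on 4 µm glutathione beads / Reagent: FITC-arrestin peptide, 50 nM / Detection: HyperCyt-sampled flow cytometry, FL1 channel, ex 488/em 535 nm / Timing: 12 min plus 1 h, RT / Buffer or medium: PBS plus Tween 20 (0.05%) and BSA (0.1%)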
Neddyl block = inhibitors of cullin neddylation, primary screen, biochemical, TR-FRET, uHTS, NAE and Ubc12; hit rate 0.58% among 360,000; inhibition, % at 25 µM; NEDD8-conjugating enzyme Ubc12 (Homo sapiens) + NEDD8-activating enzyme E1 regulatory …; in the data active means inhibition above about 36%
Efflux pump inh = inhibitors of Candida efflux pumps in yeast, primary screen, S. cerevisiae, Nile Red, multiplex; S. cerevisiae Candida pump triplex; hit rate 0.44% among 330,000; inhibition, % at 10 µM;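 active means plate passing quality check with inhibition over a set limit, or well fluorescence over plate mean plus 4 SD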;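 further: Nile Red retained in pooled yeast measured as flow cytometry median fluorescence; higher means more Nile Red kept so more efflux inhibition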
DSG3 Ab inh = inhibitors of pemphigus antibody binding to DSG3, primary screen, biochemical, bead-based, flow cytometry, scFv-GFP; Desmoglein-3 (Homo sapiens), P32926; DSG3-coupled beads, scFv-anti-DSG3-GFP binding; stronger effect = lower value; binding (percent of control), % at 10 µM; hit rate 0.48% among 310,000;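 active means binding more than 3 SD below its plate's average and above zero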
Arr-AP2 CP1 = inhibitors of arrestin peptide binding to AP2, confirmation, biochemical, cherry pick 1, flow cytometry beads. inhibition, % at 10 µM. GST-AP2 beads, FITC arrestin peptide binding; GST-fused beta2-adaptin appendage, R879A mutant. AID 504908, 2011. shares compounds with Arr AP2 block. hit rate 2% among 1,300;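 active means inhibition above a set limit, roughly 3 SD of non-fluorescent compound noise, cut at about 38% in these data; inactive means inhibition at or below that limit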;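 further: loss of bead fluorescence from 50 nM FITC arrestin peptide bound to appendage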
Target sequence (P63010 whole entry, looked up, the tested form may be a part, one chain of several): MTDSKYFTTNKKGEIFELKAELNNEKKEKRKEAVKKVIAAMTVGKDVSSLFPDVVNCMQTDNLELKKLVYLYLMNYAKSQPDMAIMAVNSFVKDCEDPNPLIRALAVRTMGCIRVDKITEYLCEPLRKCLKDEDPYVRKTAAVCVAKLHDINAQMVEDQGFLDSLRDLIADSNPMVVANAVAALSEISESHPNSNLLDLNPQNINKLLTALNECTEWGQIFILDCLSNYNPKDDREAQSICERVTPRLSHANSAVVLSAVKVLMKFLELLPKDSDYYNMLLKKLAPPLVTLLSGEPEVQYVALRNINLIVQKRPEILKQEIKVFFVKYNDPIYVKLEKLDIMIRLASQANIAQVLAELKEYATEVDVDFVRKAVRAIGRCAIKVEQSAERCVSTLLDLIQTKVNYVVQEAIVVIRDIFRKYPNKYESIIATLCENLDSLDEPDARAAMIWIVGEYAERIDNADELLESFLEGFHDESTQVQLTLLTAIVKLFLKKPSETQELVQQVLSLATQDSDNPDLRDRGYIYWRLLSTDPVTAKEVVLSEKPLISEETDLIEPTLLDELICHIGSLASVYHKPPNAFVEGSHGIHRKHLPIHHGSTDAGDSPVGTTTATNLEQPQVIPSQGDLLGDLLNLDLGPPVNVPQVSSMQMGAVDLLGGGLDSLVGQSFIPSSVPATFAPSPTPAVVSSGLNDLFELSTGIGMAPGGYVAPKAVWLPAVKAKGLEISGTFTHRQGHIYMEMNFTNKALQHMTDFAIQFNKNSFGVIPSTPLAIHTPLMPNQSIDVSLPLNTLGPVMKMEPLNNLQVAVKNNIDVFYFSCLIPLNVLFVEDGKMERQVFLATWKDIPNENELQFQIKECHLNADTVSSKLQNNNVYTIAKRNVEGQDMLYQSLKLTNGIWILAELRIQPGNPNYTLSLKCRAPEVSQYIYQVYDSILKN
GST GSH counter = GST-fluorescein capture on glutathione beads, confirmation, artefact control for arrestin-AP2 inhibitor project, biochemical, cherry pick 1, flow cytometry; hit rate 2% among 1,300; AID 588338, 2011; shares compounds with Arr AP2 block; inhibition, % at 10 µM; GST-fluorescein binding to GSH beads, fluorescence, counter-screen;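 active means inhibition above 50%, about 3 SD of the inhibition seen with non-fluorescent compounds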;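 further: fluorescein maleimide labelled GST captured on 4 micron glutathione beads; higher means more loss of bead fluorescence from quenching or blocked binding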
Each line names hits and unclear results; the compound was inactive in the other large screens (follow-up assays come after a bar, where shown).

Cc1ccc2cc(CN(CCCN3CCOCC3)C(=O)NC3CCCCC3)c(=O)[nH]c2c1C	none | Arr-AP2 CP1 inactive | GST GSH counter inactive
CCN1/C(=C/C(C)=C/c2sc3ccccc3[n+]2CC)Sc2ccccc21	Arr AP2 block 86, DSG3 Ab inh 23 | Arr-AP2 CP1 71 | GST GSH counter inactive
COCCCn1c(C)csc1=Nc1cccnc1	none
CCN(C[C@H]1N[C@@](C)(C(=O)OC)[C@H]2C(=O)N(Cc3ccccc3)C(=O)[C@@H]12)C(=O)c1ccccc1	Arr AP2 block 56.8 | Arr-AP2 CP1 inactive | GST GSH counter inactive
O=C(Cn1nc(Cl)nc1Cl)c1ccccc1	Arr AP2 block 54.9 | Arr-AP2 CP1 inactive | GST GSH counter inactive
CCOC(=O)c1c(C(=O)OCC)c(C)n(N2C(=O)CSC2=S)c1C	Arr AP2 block 60 | Arr-AP2 CP1 inactive | GST GSH counter inactive
Cc1nn(-c2ccccn2)c2c1C(c1ccsc1)C1=C(CCCC1=O)N2 (centres undefined)	Arr AP2 block 105 (not shown: Neddyl block) | Arr-AP2 CP1 inactive | GST GSH counter inactive
CC(OC(=O)c1ccc2ncsc2c1)C(=O)N(C)C1CCCCC1 (centres undefined)	Arr AP2 block 60 | Arr-AP2 CP1 inactive | GST GSH counter inactive
Cc1ccc2[nH]c3c(N4CCc5ccccc5C4)ncnc3c2c1	none
CN(C)C1=NC[C@H](Cc2ccccc2)N1CCc1cccc(F)c1	none
CN1CCN(/N=C/c2cccc(Cl)c2Cl)CC1	none
COc1ccc(CCN(C)C(=O)c2cc(-c3ccc(C)cc3)nc3ccccc23)cc1OC	DSG3 Ab inh inconclusive
CCOc1ccccc1N1CCN(C(=O)CC(C)(C)C)CC1	Arr AP2 block 54.9 | Arr-AP2 CP1 inactive | GST GSH counter inactive
Cc1ccccc1CN1CCN(CC2CC2)CC1CCO (centres undefined)	Arr AP2 block 56.9 | Arr-AP2 CP1 inactive | GST GSH counter inactive
Cc1cccc(NS(=O)(=O)c2cccc(C(=O)NCC(C)(C)N3CCOCC3)c2)c1	none
COC(=O)C1CCN(C(=O)c2sc3nc(-c4ccc(F)cc4)cn3c2C)CC1	none
CCCc1c(C(=O)N/N=C/c2ccc(OCc3ccccc3)c(OC)c2)nnn1-c1nonc1N	none (no result: DSG3 Ab inh)
Cc1onc(-c2ccccc2Cl)c1C(=O)N(Cc1ccccc1)C(C)C	none
COc1ccc(Nc2nc(N/N=C/c3ccc(N(C)C)cc3)nc(C)c2[N+](=O)[O-])cc1	Arr AP2 block 103 | Arr-AP2 CP1 inactive | GST GSH counter inactive
COc1ccccc1NC(=O)C(=O)NCCC1CCCCN1S(=O)(=O)c1cccs1 (centres undefined)	none
CC(=O)c1ccc(N2CCN(CC(=O)Nc3ccccc3C(=O)NC3CC3)CC2)c(F)c1	none
C[C@H]1NC(=O)[C@]2(C)[C@@H](c3ccccc3)[C@H]3COc4ccccc4[C@@H]3N2C1=O	none (no result: Efflux pump inh)
Cc1cc(C)cc(NC(=O)c2cccc3c2C(=O)N(C2CCCCC2)C3)c1	Arr AP2 block 61.9 | Arr-AP2 CP1 inactive | GST GSH counter inactive
O=C(Nc1cc(C(F)(F)F)ccc1-n1cncn1)c1cn2ccccc2n1	none
Cc1[nH]c(=O)[nH]c(=O)c1S(=O)(=O)Nc1ccc(F)c([N+](=O)[O-])c1	none
Cc1cc(C)nc(NS(=O)(=O)c2ccc(NC(=O)c3ccccc3Br)cc2)n1	none (no result: Arr AP2 block, Efflux pump inh)
O=c1[nH][nH]c(-c2ccccc2O)c1C(C[N+](=O)[O-])c1ccc(Br)cc1 (centres undefined)	none
O=C(Oc1ccc(/C=N/NC(=O)c2ccccn2)cc1)c1cccc(Br)c1	none
COc1ccccc1-n1c(SCC(=O)NC2CC2)nc2ccccc2c1=O	Arr AP2 block 60 | Arr-AP2 CP1 inactive | GST GSH counter inactive
Cc1ccc(C(=O)Nc2cccc(S(=O)(=O)N(C)c3ccccc3)c2)o1	none
CCOC(=O)C1CCN(S(=O)(=O)c2ccc3c(c2)CCN3C(C)=O)CC1	none (no result: DSG3 Ab inh)
Cc1cccc(N/N=C(\C(N)=O)C2=NC(C)(C)Cc3ccccc32)c1	Arr AP2 block 55 | Arr-AP2 CP1 inactive | GST GSH counter inactive
O=C(CSc1nc2ccc([N+](=O)[O-])cc2[nH]1)c1ccc2ccccc2c1	Arr AP2 block 106 | Arr-AP2 CP1 inactive | GST GSH counter inactive
